Test: Toxicity liver stage against HepG2, at 10uM
Type: cell-based
Set-up: test concentration 10 uM, cell line HepG2-A16-CD81EGFP
Settings: human, HepG2-A16-CD81EGFP cells; read-out: INHIBITION
Summary of the method: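 Uninfected HepG2-A16-CD81EGFP cells, 3 × 10^3 per well, 1536-well, plated on prespotted compound at 10 μM final, parasite-free screening media added to match infected plates; puromycin 10 μM positive, DMSO 0.5% negative; run in parallel with 48 h PbLuc assay at 37 °C, 5% CO2; viability by CellTiter-Glo luminescence, normalized to controls.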

Row | SMILES | cytotoxicity at 10 µM [%]
1 | O=C(NC[C@H]1OC[C@@H](NC2CCC(F)(F)CC2)[C@@H]1O)C1CC1 | -1.39
2 | O=C(O)CCCC(=O)N1CCC(c2noc3cc(F)ccc23)CC1 | -4.66
3 | Cn1c(C(=O)N2CC[C@@]3(O)CCCC[C@H]3C2)cc2ccccc21 | -46.8
4 | C[C@H]1C[C@H]2CN(C(=O)C3=CCCC3)CC[C@H]2O1 | 3.76
5 | O=C(O)c1ccc2[nH]cc(CN3CCOCC3)c2c1 | -9.48
6 | COc1nn(C)c2c1CCCN(C(=O)c1ccccc1)C2 | -9.76
7 | C[C@H]1C[C@H]2CN(C(=O)c3ccncn3)CC[C@H]2O1 | -20.9
8 | COc1ccc2c(c1)C1(CCN(Cc3ccncc3)CC1)N(C)CC2 | -14.2
9 | Cc1nn(CC(C)C)cc1S(=O)(=O)N(C)Cc1nonc1C | 11.3
10 | COCc1ccc(OC)c(CNC2CCCNC2=O)c1 (centres undefined) | 3.66
11 | O=C(O)[C@@H]1CCN(C(=O)Cc2ccccn2)[C@@H]1c1ccc(F)cc1 | 4.22
12 | O[C@H]1CN(Cc2c[nH]nc2-c2ccccc2)CC[C@@]12CCCO2 | 10.3
13 | COc1ccc(Cl)cc1CN1CC(n2cccn2)C1 | -1.73
14 | CNS(=O)(=O)CC1CCCN1c1ccccn1 (centres undefined) | 2.83
15 | O=C(CNC(=O)c1ccccc1Cl)Nc1nccs1 | -3.09
16 | CCn1ccnc1S(=O)(=O)Cc1c(C)cc(C)c(C(C)=O)c1C | 8.5
17 | CN(C)C(=O)c1cccc(CCNS(C)(=O)=O)c1 | -6.46
18 | CCc1nnc2n1CCN(C(=O)C(OC)c1ccccc1)C2 (centres undefined) | 3.65
19 | COCCN(Cc1ccccc1)Cc1nc(-c2ccsc2)no1 | 5.6
20 | O=C(Nc1ccccc1Cn1cccn1)N1CCCC(N2CCCC2)C1 (centres undefined) | 5.6
21 | COC(=O)NC1(C(=O)Nc2ccc(-c3cc[nH]n3)cc2)CCCC1 | -11.2
22 | CCc1nc(C2CCCN2c2ncc(C(F)(F)F)cc2Cl)no1 (centres undefined) | 5.64

Row | SMILES | cytotoxicity at 10 µM [%]
23 | COC(=O)CNC(=O)C1(NC(=O)c2ccc3[nH]ncc3c2)CCCC1 | -2.23
24 | CC(O)CN1CCN(C(=O)c2cn(-c3ccccc3Cl)nn2)CC1 (centres undefined) | 0.361
25 | O=C(O)c1csc(S(=O)(=O)N2CCCc3ccc(F)cc32)c1 | 16.6
26 | CC(O)CC(C)(C)CNC(=O)NCc1cccc(-n2cncn2)c1 (centres undefined) | -4.79
27 | O=C(Nc1ccccc1)N1CC(C(=O)N2CCCC2)C2(CCOCC2)C1 (centres undefined) | -82.4
28 | COCCNS(=O)(=O)c1cccc2c1CN(C(=O)c1ccoc1)CC2 | -3.88
29 | O=C(Nc1cnc2n1CCCC2)c1cccc(OCC(F)(F)F)c1 | -0.651
30 | CNc1ncc(CN(C)c2nc(C)c3ccc(S(C)(=O)=O)cc3n2)cn1 | -3.66
31 | CC(C)Cc1cc(C(=O)NCC(c2ccc(F)cc2)N(C)C)n(C)n1 (centres undefined) | -3.97
32 | COc1cccn(CC(=O)N2CCC3(CCNCC3)C2)c1=O | -11.4
33 | Cc1ccc2cc(C3(O)CCN(C(=O)CN4CCCC4)CC3)ccc2n1 | 2.57
34 | COc1ccc(C2CC(=O)Nc3c2cnn3C2CCCC2)cc1 (centres undefined) | -9.41
35 | CN(Cc1ccsc1)C(=O)c1cc2c([nH]c1=O)CCC2 | -12.4
36 | Cc1nc(C)n(CC2CCCN2CCCc2nc3ccccc3o2)n1 (centres undefined) | -8.58
37 | Cn1cnc(S(=O)(=O)NCCCN2CCCC2)c1Cl | -11.6
38 | Cc1csc(N2CCN(C(=O)C3(C#N)CCCC3)CC2)n1 | -12.6
39 | CCN1C[C@H]2[C@@H](C1)N(C(=O)Cc1ccsc1)CC[C@H]2OC | 6.8
40 | O=C(C1=CCCC1)N1CCC[C@]2(C[C@@H](OCc3ccncc3)CO2)C1 | -6.5
41 | CCN1CCN(C)C(=O)C12CCN(Cc1ccsc1)CC2 | 1.14
42 | CN(C)C(=O)N1C[C@H]2CCC[C@@]2(COc2ccccn2)C1 | 3.24
43 | CN1[C@@H](C(=O)NCC2CC2)C[C@@H]2CN(Cc3ccsc3)C[C@@H]21 | -4.04
44 | Cc1occc1C(=O)N1CCC[C@]2(C[C@@H](OCc3ccncc3)CO2)C1 | -6.25

Reference: ChEMBL document CHEMBL4513216, “Probing the Open Global Health Chemical Diversity Library for Multistage-Active Starting Points for Next-Generation Antimalarials” (ACS Infect Dis, 2020)
